# From ChEMBL document CHEMBL2417481, “Regioselective synthesis of 6-substituted-2-amino-5-bromo-4(3H)-pyrimidinones and evaluation of their antiviral activity” (Eur J Med Chem, 2013)
# System: Vaccinia virus
# Test: Antiviral activity against Vaccinia virus Lederle infected in human HEL cells assessed as reduction in virus-induced cytopathogenicity
# Format: functional, organism-based
# Details: Orthopoxvirus vaccinia
# Summary of the method: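 Confluent cell monolayers (Vero, HeLa, HEL or MDCK, as named in each line) were infected with 100 CCID50 of virus while exposed to a range of compound concentrations. Cytopathicity was scored once it was complete in untreated infected controls.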
row,SMILES,EC50 [µM]
1,Nc1nc(CC(O)c2ccccc2C(F)(F)F)c(Br)c(=O)[nH]1 (stereo not given),> 100
2,CC(C)(O)Cc1nc(N)[nH]c(=O)c1Br,> 100
3,COc1ccc(/C=C/c2nc(N)[nH]c(=O)c2Br)cc1OC,> 100
4,CCCc1nc(N)[nH]c(=O)c1Br,> 100
5,Nc1nc(CC(O)c2ccc(Cl)cc2)c(Br)c(=O)[nH]1 (stereo not given),> 100
6,Nc1nc2c(ncn2COCCO)c(=O)[nH]1 [ACYCLOVIR],> 250
7,Nc1nc(CCc2ccccc2)c(Br)c(=O)[nH]1,> 100
8,Cc1cc(C)c(/C=C/c2nc(N)[nH]c(=O)c2Br)c(C)c1,> 20
9,CCCCc1nc(N)[nH]c(=O)c1Br,> 100
10,CCCCCc1nc(N)[nH]c(=O)c1Br,> 100
